pIC50, pKi: −log10 of the molar value. Activity calls are given as the source filed them.
Assays:
Adenosine receptor A3 = target: T1, Adenosine receptor A3 (Homo sapiens, UniProt P0DMS8); experiment: Displacement of [3H]HEMADO from human adenosine A3 receptor expressed in CHO cell membranes by radioligand competition assay
T1 sequence (P0DMS8 whole entry): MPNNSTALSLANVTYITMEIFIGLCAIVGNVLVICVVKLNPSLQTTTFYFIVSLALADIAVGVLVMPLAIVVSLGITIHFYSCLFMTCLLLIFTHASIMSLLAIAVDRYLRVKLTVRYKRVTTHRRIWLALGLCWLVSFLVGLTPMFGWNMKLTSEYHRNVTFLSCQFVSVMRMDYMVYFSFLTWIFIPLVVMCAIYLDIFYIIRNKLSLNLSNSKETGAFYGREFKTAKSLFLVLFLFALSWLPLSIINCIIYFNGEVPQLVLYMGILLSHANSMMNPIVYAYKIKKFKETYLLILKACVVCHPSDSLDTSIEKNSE
Method in brief: (§1)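 Membranes from stably transfected CHO cells were made by 1000 g, then 100 000g spins. hA1 used 1.0 nM [³H]CCPA in 50 mM Tris/HCl pH 7.4. hA3 used 1.0 nM [³H]HEMADO in 50 mM Tris/HCl, 10 mM MgCl2, 1 mM EDTA, pH 8.25. Ki from competition curves, each concentration tested three to five times in triplicate, mean ± S.E.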

Microglia [1] = experiment: Antioxidant activity in Sprague-Dawley rat microglia assessed as suppression of oxaliplatin-induced reduction in catalase activity at 10 uM incubated for 24 hrs in presence of oxaliplatin by Amplex red dye based assay; type: functional, cell-based
Method in brief: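 Primary rat microglia (5·10⁵ cells/well) exposed 24 h to oxaliplatin 10 µM ± compounds at 10 µM. Cells washed, scraped in PBS, freeze-thawed and spun 13,000×g for 10 min at 4 °C. Catalase read in the supernatant with an Amplex Red kit, normalised to BCA protein; untreated control set to 100%. Three experiments, mean ± SEM.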

Mus musculus [2] = experiment: Analgesic activity in CD1 albino mouse model of oxaliplatin-induced neuropathy hypersensitivity assessed as increase pain threshold at 10 to 30 mg/kg, po dosed from day 14 post oxaliplatin challenge and measured after 15 to 45 mins post dose by cold plate test; type: functional, organism-based
Method in brief: (§2)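 Male CD-1 mice (22–25 g) given oxaliplatin 2.4 mg kg⁻¹ i.p. in 5% glucose on days 1-2, 5-9 and 12-14; controls got vehicle. On day 14, compounds suspended in 1% carboxymethylcellulose were given once p.o. Cold plate held at 4 °C ± 1 °C; latency to first hind-paw licking/lifting recorded, 60 s cut-off. Mean ± SEM, two experimental sets; one-way ANOVA with Bonferroni.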

[3] = Half life in human plasma; type: ADME, cell-free
Method in brief: (§3)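 Compounds incubated at 37 °C in 50 mM Tris buffer pH 7.4 or in pooled healthy-volunteer human plasma (stored -80 °C). Concentration followed over time by LC-MS/MS; t1/2 taken from the decay rate of ln(concentration) versus time. Half-lives above 240 min cannot be resolved and are given as ≥240. Ketoprofen ethyl ester served as plasma-activity reference.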

Adenosine receptor A2b = target: T2, Adenosine receptor A2b (Homo sapiens, UniProt P29275); experiment: Antagonist activity at human adenosine A2B receptor expressed in CHO cells assessed as inhibition of NECA-stimulated adenylyl cyclase activity by Glo-sensor cAMP assay; type: functional, cell-based
T2 sequence (P29275 whole entry): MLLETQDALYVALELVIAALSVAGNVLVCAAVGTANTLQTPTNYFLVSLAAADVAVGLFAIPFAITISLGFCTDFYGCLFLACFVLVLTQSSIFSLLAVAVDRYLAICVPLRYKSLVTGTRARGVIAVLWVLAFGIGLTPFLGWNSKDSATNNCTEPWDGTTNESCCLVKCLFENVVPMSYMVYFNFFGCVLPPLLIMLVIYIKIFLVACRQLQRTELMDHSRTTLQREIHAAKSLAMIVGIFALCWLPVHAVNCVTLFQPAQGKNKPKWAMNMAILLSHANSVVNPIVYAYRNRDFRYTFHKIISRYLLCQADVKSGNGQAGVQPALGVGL
Method in brief: (§4)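 CHO cells stably expressing hA2A or hA2B AR and transiently the GloSensor cAMP biosensor. Cells were equilibrated 2 h at rt in CO2-independent medium with 3% v/v GloSensor reagent and 10% FBS. Compounds at graded concentrations were tested against NECA-induced cAMP rise; luminescence as % of maximal RLU. IC50 from nonlinear regression. Three to five runs in triplicate, mean ± S.E.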

Adenosine receptor A2a [4] = target: Adenosine receptor A2a (Rattus norvegicus, UniProt P30543); experiment: Displacement of [3H]NECA from rat adenosine A2A receptor expressed in CHO cell membranes by radioligand competition assay
Adenosine receptor A2a (Rattus norvegicus, UniProt P30543), sequence (P30543 whole entry): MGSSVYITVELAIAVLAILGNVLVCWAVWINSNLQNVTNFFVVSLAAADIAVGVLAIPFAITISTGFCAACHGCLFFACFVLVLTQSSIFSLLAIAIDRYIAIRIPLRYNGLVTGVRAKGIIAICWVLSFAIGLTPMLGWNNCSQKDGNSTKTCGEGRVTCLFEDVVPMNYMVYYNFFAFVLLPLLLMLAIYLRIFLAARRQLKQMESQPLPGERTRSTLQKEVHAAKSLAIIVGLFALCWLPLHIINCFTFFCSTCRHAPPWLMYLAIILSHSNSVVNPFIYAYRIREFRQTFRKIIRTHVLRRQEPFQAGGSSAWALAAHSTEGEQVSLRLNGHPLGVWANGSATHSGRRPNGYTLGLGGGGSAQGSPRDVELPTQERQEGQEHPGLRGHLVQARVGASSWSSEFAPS

Microglia [5] = experiment: Antioxidant activity in Sprague-Dawley rat microglia assessed as suppression of oxaliplatin-dependent increase in superoxide dismutase-inhibitable superoxide anion generation at 10 uM incubated for 4 hrs in presence of oxaliplatin by spectrophotometry based cytochrome c assay; type: functional, cell-based
Method in brief: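 Primary neonatal (P1–P3) Sprague–Dawley rat cortical microglia (95–98% Iba1-positive), grown to confluence at 5×10⁵/well. Cells incubated 4 h at 37 °C in serum-free DMEM with cytochrome c (1 mg/ml), ± 100 µM oxaliplatin, ± compounds at 10 µM. Absorbance at 550 nm, minus the value with bovine SOD (300 mU/ml). O2•− calculated with ε 2.1×10⁴ M⁻¹ cm⁻¹, as µM/mg protein/4 h. Three experiments, mean ± SEM.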

Adenosine receptor A2a [6] = target: T3, Adenosine receptor A2a (Homo sapiens, UniProt P29274); experiment: Displacement of [3H]NECA from human adenosine A2A receptor expressed in CHO cell membranes by radioligand competition assay
T3 sequence (P29274 whole entry): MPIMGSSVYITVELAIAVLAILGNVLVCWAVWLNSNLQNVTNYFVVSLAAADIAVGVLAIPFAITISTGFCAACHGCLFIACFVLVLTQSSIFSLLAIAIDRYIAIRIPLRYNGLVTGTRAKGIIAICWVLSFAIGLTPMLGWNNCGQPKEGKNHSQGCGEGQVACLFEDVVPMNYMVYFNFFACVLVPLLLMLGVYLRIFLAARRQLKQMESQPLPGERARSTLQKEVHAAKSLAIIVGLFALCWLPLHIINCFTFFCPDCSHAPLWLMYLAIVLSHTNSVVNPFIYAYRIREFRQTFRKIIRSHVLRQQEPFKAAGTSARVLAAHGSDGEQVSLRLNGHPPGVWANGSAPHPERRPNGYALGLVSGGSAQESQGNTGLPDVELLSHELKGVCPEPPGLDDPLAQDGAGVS

Adenosine receptor A2a [7] = target: T3, Adenosine receptor A2a; experiment: Antagonist activity at human adenosine A2A receptor expressed in CHO cells assessed as inhibition of NECA-stimulated adenylyl cyclase activity by Glo-sensor cAMP assay; type: functional, cell-based; method in brief: as §4
Adenosine receptor A1 = target: T4, Adenosine receptor A1 (Homo sapiens, UniProt P30542); experiment: Displacement of [3H]CCPA from human adenosine A1 receptor expressed in CHO cell membranes by radioligand competition assay; method in brief: as §1
T4 sequence (P30542 whole entry): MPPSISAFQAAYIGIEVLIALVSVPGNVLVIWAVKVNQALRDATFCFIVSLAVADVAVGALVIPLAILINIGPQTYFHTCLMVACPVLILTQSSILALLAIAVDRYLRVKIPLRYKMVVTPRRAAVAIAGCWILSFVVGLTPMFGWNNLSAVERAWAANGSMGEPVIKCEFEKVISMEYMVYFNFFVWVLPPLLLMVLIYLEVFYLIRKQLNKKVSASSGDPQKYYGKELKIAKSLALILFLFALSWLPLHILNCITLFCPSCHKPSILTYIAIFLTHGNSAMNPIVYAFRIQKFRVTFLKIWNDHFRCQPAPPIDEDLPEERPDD

Microglia [8] = experiment: Neuroprotective activity against 10 uM Oxaliplatin-induced neurotoxicity in Sprague-Dawley rat microglia assessed as cell viability at 10 uM incubated fro 24 hrs by MTT assay (reference value: 33.2 +/- 1.3%); type: functional
[9] = Half life in 50 mM Tris buffer; type: physicochemical; method in brief: as §3
Microglia [10] = experiment: Neuroprotective activity against 30 uM Oxaliplatin-induced neurotoxicity in Sprague-Dawley rat microglia assessed as cell viability at 10 uM incubated fro 24 hrs by MTT assay (reference value: 19.1 +/- 0.8%); type: functional
Mus musculus [11] = experiment: Analgesic activity in CD1 albino mouse model of oxaliplatin-induced neuropathy hypersensitivity assessed as increase pain threshold at 0.03 mg/kg, po dosed from day 14 post oxaliplatin challenge and measured after 30 to 60 mins post dose by cold plate test; type: functional, organism-based; method in brief: as §2
Mus musculus [12] = experiment: Analgesic activity in CD1 albino mouse model of oxaliplatin-induced neuropathy hypersensitivity assessed as increase pain threshold at 1 to 10 mg/kg, po dosed from day 14 post oxaliplatin challenge and measured after 30 to 60 mins post dose by cold plate test; type: functional, organism-based; method in brief: as §2
Mus musculus [13] = experiment: Analgesic activity in CD1 albino mouse model of oxaliplatin-induced neuropathy hypersensitivity assessed as increase pain threshold at 4 mg/kg, po dosed from day 14 post oxaliplatin challenge and measured up to 90 mins post dose by cold plate test; type: functional, organism-based; method in brief: as §2
Mus musculus [14] = experiment: Analgesic activity in CD1 albino mouse model of oxaliplatin-induced neuropathy hypersensitivity assessed as increase pain threshold at 40 mg/kg, po dosed from day 14 post oxaliplatin challenge and measured up to 90 mins post dose by cold plate test; type: functional, organism-based; method in brief: as §2

SMILES	pKi (Adenosine receptor A3)	pIC50 (Adenosine receptor A2b)	pKi (Adenosine receptor A2a [6])	pKi (Adenosine receptor A1)	also measured
CC(C)(C)c1cc(C(=O)NCCC(=O)Nc2ccc(-c3cn4c(=O)n(-c5ccccc5)nc4c(N)n3)cc2)cc(C(C)(C)C)c1O	< 4.52	< 4.52	7.26	< 4.52	Activity (Microglia [1]): Active; Activity (Mus musculus [2]): Active; half-life [3]: ≥ 240 min; pKi (Adenosine receptor A2a [4]): 7.07; Activity (Microglia [5]): Active; pIC50 (Adenosine receptor A2a [7]): 6.58; Activity (Microglia [8]): 43.5%; half-life [9]: ≥ 240 min; Activity (Microglia [10]): 30.6%
CC(C)(C)c1cc(C(=O)NCCOc2ccc(-c3cn4c(=O)n(-c5ccccc5)nc4c(N)n3)cc2)cc(C(C)(C)C)c1O	< 4.52	< 4.52	4.83	4.86	–
COc1c(C)cc(-c2cn3c(=O)n(-c4ccccc4)nc3c(N)n2)cc1C	8.07	< 4.52	9.77	8.35	–
COc1cc(-c2cn3c(=O)n(-c4ccccc4)nc3c(N)n2)cc(OC)c1OC	6.67	< 4.52	8.46	7.26	–
COc1ccc(-c2cn3c(=O)n(-c4ccccc4)nc3c(N)n2)c(OC)c1	6.93	< 4.52	8.62	7.55	–
COc1ccc(-c2cn3c(=O)n(-c4ccccc4)nc3c(N)n2)cc1OC	7.10	< 4.52	8.24	7.23	–
NCCOc1ccc(-c2cn3c(=O)n(-c4ccccc4)nc3c(N)n2)cc1	5.67	< 4.52	7.83	6.54	–
Cc1cc(-c2cn3c(=O)n(-c4ccccc4)nc3c(N)n2)cc(C)c1O	7.00	< 4.52	8.60	7.67	–
Nc1nc(-c2ccc(NC(=O)CCCCC3CCSS3)cc2)cn2c(=O)n(-c3ccccc3)nc12 (stereo unspecified)	< 4.52	< 4.52	8.30	8.08	–
CC(C)(C)c1cc(-c2cn3c(=O)n(-c4ccccc4)nc3c(N)n2)ccc1O	< 4.52	< 4.52	8.07	< 4.52	half-life [3]: 122 min; pIC50 (Adenosine receptor A2a [7]): 6.75; Activity (Microglia [8]): 46.4%; half-life [9]: ≥ 240 min; Activity (Microglia [10]): 28.6%
COc1cc(O)ccc1-c1cn2c(=O)n(-c3ccccc3)nc2c(N)n1	4.95	< 4.52	7.77	7.53	–
NC(=O)COc1ccc(-c2cn3c(=O)n(-c4ccccc4)nc3c(N)n2)cc1	6.22	< 4.52	7.59	6.41	–
Nc1nc(-c2cc(O)c(O)c(O)c2)cn2c(=O)n(-c3ccccc3)nc12	5.25	4.76	7.02	6.76	–
C=CC(=O)Nc1ccc(-c2cn3c(=O)n(-c4ccccc4)nc3c(N)n2)cc1	< 4.52	< 4.52	8.74	6.58	–
Nc1nc(-c2ccc(NC(=O)CCNC(=O)CCCCC3CCSS3)cc2)cn2c(=O)n(-c3ccccc3)nc12 (stereo unspecified)	< 4.52	< 4.52	7.44	5.87	half-life [3]: 41 min; pIC50 (Adenosine receptor A2a [7]): 6.53; Activity (Microglia [8]): 38.9%; half-life [9]: ≥ 240 min; Activity (Microglia [10]): 18.3%
N#CCOc1ccc(-c2cn3c(=O)n(-c4ccccc4)nc3c(N)n2)cc1	< 4.52	< 4.52	8.09	< 4.52	Activity (Mus musculus [2]): Active; half-life [3]: ≥ 240 min; pKi (Adenosine receptor A2a [4]): 7.41; pIC50 (Adenosine receptor A2a [7]): 6.80; Activity (Microglia [8]): 48.7%; half-life [9]: ≥ 240 min; Activity (Microglia [10]): 23%
Nc1ccc(-c2cn3c(=O)n(-c4ccccc4)nc3c(N)n2)cc1	6.60	< 4.52	7.64	7.47	–
Nc1nc(-c2ccc3c(c2)OCO3)cn2c(=O)n(-c3ccccc3)nc12	7.42	< 4.52	8.13	7.89	–
Nc1nc(-c2ccc(OCCNC(=O)CCCCC3CCSS3)cc2)cn2c(=O)n(-c3ccccc3)nc12 (stereo unspecified)	5.39	< 4.52	8.62	6.42	Activity (Microglia [1]): Active; Activity (Mus musculus [11]): Active; half-life [3]: ≥ 240 min; Activity (Mus musculus [12]): Dose-dependent effect; pKi (Adenosine receptor A2a [4]): 8.05; Activity (Microglia [5]): Active; pIC50 (Adenosine receptor A2a [7]): 6.94; Activity (Microglia [8]): 54.5%; half-life [9]: ≥ 240 min; Activity (Microglia [10]): 34.2%
NCCC(=O)Nc1ccc(-c2cn3c(=O)n(-c4ccccc4)nc3c(N)n2)cc1	6.29	5.02	9.23	6.32	–
Nc1nc(-c2ccc(O)c(O)c2)cn2c(=O)n(-c3ccccc3)nc12	6.02	< 4.52	8.28	7.37	–
COc1c(C(C)(C)C)cc(-c2cn3c(=O)n(-c4ccccc4)nc3c(N)n2)cc1C(C)(C)C	< 4.52	< 4.52	6.85	6.96	–
O=C(O)CCCCC1CCSS1 (stereo unspecified)	–	–	–	–	Activity (Mus musculus [13]): inactive; Activity (Mus musculus [14]): inactive

— ChEMBL document CHEMBL4321802, “Antioxidant-Conjugated 1,2,4-Triazolo[4,3-a]pyrazin-3-one Derivatives: Highly Potent and Selective Human A2A Adenosine Receptor Antagonists Possessing Protective Efficacy in Neuropathic Pain” (J Med Chem, 2019)
